The subject of data set [1] is RAW264.7. As to the kind of experiment: Cytotoxicity against mouse RAW264.7 cells assessed as cell viability at 0.01 to 100 uM after 24 hrs by MTT assay. The data set is classed as cell-based. The following applies: raw264.7, 24 h. In outline: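 Viability of RAW 264.7 cells measured by MTT after 24 h exposure to compound at 0.01–100 µM.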
(Tetrazolium assays rely on reduction of a dye to a coloured formazan, in cell work by metabolically active cells.)

The subject of data set [2] is RAW264.7. As to the kind of experiment: Antiinflammatory activity in mouse RAW264.7 cells assessed as inhibition of LPS-induced increase in TNF-alpha level incubated for 2 hrs prior to LPS challenge measured after 22 hrs by ELISA. It counts as functional, cell-based. Summed up:
(§1)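 RAW 264.7 macrophages pretreated 2 h with compound (0–20 µM) or 10 µM hydrocortisone as positive control, then exposed to LPS for a further 22 h. TNF-α, IL-1β and IL-6 in culture medium determined by ELISA. Means ± SEM from four independent experiments.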
On the technique in general: An ELISA detects its analyte on a solid surface through an enzyme-linked reagent.

The subject of data set [3] is RAW264.7. Put plainly: Antiinflammatory activity in mouse RAW264.7 cells assessed as inhibition of LPS-induced increase in IL-6 level incubated for 2 hrs prior to LPS challenge measured after 22 hrs by ELISA. The data set is classed as functional, cell-based. Summed up:
as §1

The subject of data set [4] is RAW264.7. Put plainly: Antiinflammatory activity in mouse RAW264.7 cells assessed as inhibition of LPS-induced increase in IL-1beta level incubated for 2 hrs prior to LPS challenge measured after 22 hrs by ELISA. It counts as functional, cell-based. Summed up:
as §1

The test system of data set [5] is RAW264.7. As to the kind of experiment: Antiinflammatory activity in mouse RAW264.7 cells assessed as inhibition of LPS-induced increase in TNF-alpha level at 10 uM incubated for 2 hrs prior to LPS challenge measured after 22 hrs by ELISA relative to control. The data set is classed as functional. Summed up: as §1
Data set [6] concerns RAW264.7. Put plainly: Antiinflammatory activity in mouse RAW264.7 cells assessed as inhibition of LPS-induced increase in IL-6 level at 10 uM incubated for 2 hrs prior to LPS challenge measured after 22 hrs by ELISA relative to control. It counts as functional. Summed up: as §1
For data set [7], the system named is RAW264.7. Put plainly: Antiinflammatory activity in mouse RAW264.7 cells assessed as inhibition of LPS-induced increase in IL-1beta level at 10 uM incubated for 2 hrs prior to LPS challenge measured after 22 hrs by ELISA relative to control. It counts as functional. In outline:
as §1

Data set [8] deals with RAW264.7. Put plainly: Antiinflammatory activity in mouse RAW264.7 cells assessed as inhibition of LPS-induced increase in TNF-alpha level at 20 uM incubated for 2 hrs prior to LPS challenge measured after 22 hrs by ELISA relative to control. It counts as functional. In outline:
as §1

Data set [9] deals with RAW264.7. Put plainly: Antiinflammatory activity in mouse RAW264.7 cells assessed as inhibition of LPS-induced increase in IL-6 level at 20 uM incubated for 2 hrs prior to LPS challenge measured after 22 hrs by ELISA relative to control. The data set is classed as functional. In outline: as §1
Data set [10] relates to RAW264.7. As to the kind of experiment: Antiinflammatory activity in mouse RAW264.7 cells assessed as inhibition of LPS-induced increase in IL-1beta level at 20 uM incubated for 2 hrs prior to LPS challenge measured after 22 hrs by ELISA relative to control. It counts as functional. Summed up:
as §1

The test system of data set [11] is RAW264.7. As to the kind of experiment: Antiinflammatory activity in mouse RAW264.7 cells assessed as inhibition of LPS-induced nitric oxide production incubated for 2 hrs prior to LPS challenge measured after 22 hrs relative to vehicle-treated control. The data set is classed as functional, cell-based. In outline:
(§2)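 Cells treated 2 h with compound (0–20 µM) or 10 µM hydrocortisone, followed by LPS for a further 22 h. NO production estimated as nitrite in culture medium by Griess reaction. Inhibition expressed as blocked ratio. Means ± SEM, four independent experiments.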

The subject of data set [12] is RAW264.7. Put plainly: Antiinflammatory activity in mouse RAW264.7 cells assessed as inhibition of LPS-induced nitric oxide production at 2 uM incubated for 2 hrs prior to LPS challenge measured after 22 hrs relative to vehicle-treated control. It counts as functional. In outline:
as §2

In data set [13] the test system is RAW264.7. Put plainly: Antiinflammatory activity in mouse RAW264.7 cells assessed as inhibition of LPS-induced nitric oxide production at 10 uM incubated for 2 hrs prior to LPS challenge measured after 22 hrs relative to vehicle-treated control. The data set is classed as functional. In outline:
as §2

The test system of data set [14] is RAW264.7. As to the kind of experiment: Antiinflammatory activity in mouse RAW264.7 cells assessed as inhibition of LPS-induced nitric oxide production at 20 uM incubated for 2 hrs prior to LPS challenge measured after 22 hrs relative to vehicle-treated control. It counts as functional. Summed up: as §2
Data set [15] has as its system RAW264.7. As to the kind of experiment: Antiinflammatory activity in mouse RAW264.7 cells assessed as inhibition of LPS-induced ROS generation incubated for 2 hrs prior to LPS challenge measured after 22 hrs by spectrophotometry relative to vehicle-treated control. It counts as functional, cell-based. In outline:
(§3)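 Compound (0–20 µM) applied to RAW 264.7 cells for 2 h, then LPS added for a further 22 h. Cells harvested, loaded with 10 µM DCFH-DA for 20 min, washed twice with cold PBS. Intracellular ROS read as arbitrary fluorescence units. Means ± SEM, four independent experiments.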

The subject of data set [16] is RAW264.7. Put plainly: Antiinflammatory activity in mouse RAW264.7 cells assessed as inhibition of LPS-induced ROS generation at 10 uM incubated for 2 hrs prior to LPS challenge measured after 22 hrs by spectrophotometry relative to vehicle-treated control. The data set is classed as functional. In outline: as §3
The test system of data set [17] is RAW264.7. Put plainly: Antiinflammatory activity in mouse RAW264.7 cells assessed as inhibition of LPS-induced ROS generation at 20 uM incubated for 2 hrs prior to LPS challenge measured after 22 hrs by spectrophotometry relative to vehicle-treated control. It counts as functional. In outline:
as §3

Data set [18] deals with Transcription factor p65 (Mus musculus) (UniProt Q04207). Put plainly: Antiinflammatory activity in mouse RAW264.7 cells assessed as inhibition of LPS-induced NF-kappaB p65 subunit nuclear translocation at 20 uM incubated for 1 hr prior to LPS challenge measured after 30 mins by immunofluorescence assay relative to vehicle-treated control. It counts as cell-based. Summed up: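 Immunofluorescence: RAW 264.7 cells pretreated with 20 µM compound for 1 h, then LPS for 30 min. p65 subunit localization (cytoplasm vs nucleus) imaged by fluorescence microscopy.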
Sequence of Transcription factor p65 (Mus musculus) (Q04207 whole entry): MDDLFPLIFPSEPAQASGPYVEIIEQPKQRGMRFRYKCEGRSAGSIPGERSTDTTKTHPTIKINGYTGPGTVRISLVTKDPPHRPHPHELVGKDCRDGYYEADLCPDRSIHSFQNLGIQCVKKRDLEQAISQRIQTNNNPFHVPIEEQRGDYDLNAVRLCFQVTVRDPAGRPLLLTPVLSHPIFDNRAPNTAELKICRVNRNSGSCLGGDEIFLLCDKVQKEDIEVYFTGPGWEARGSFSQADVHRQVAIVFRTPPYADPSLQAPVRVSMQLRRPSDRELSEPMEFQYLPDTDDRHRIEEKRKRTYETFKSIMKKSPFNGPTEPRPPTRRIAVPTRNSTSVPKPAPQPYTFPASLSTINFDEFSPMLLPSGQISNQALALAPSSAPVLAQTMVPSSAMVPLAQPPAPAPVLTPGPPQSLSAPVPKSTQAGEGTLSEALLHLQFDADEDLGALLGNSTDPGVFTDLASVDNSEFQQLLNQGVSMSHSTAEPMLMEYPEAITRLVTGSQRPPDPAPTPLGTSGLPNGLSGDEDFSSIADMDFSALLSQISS

Data set [19] has the same target. Put plainly: Antiinflammatory activity in mouse RAW264.7 cells assessed as inhibition of LPS-induced DNA binding activity of NF-kappaB p65 incubated for 1 hr prior to LPS challenge measured after 30 mins by ELISA relative to vehicle-treated control. The data set is classed as cell-based. Summed up: (§4)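 RAW264.7 cells preincubated with compound (0–20 µM) for 1 h, then stimulated with LPS for 30 min. NF-κB p65 DNA-binding activity quantified by ELISA-based TransAM p65 transcription factor kit. Means ± SEM of three independent experiments. LPS given at 0.5 µg/mL.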

For data set [20] the target is unchanged. As to the kind of experiment: Antiinflammatory activity in mouse RAW264.7 cells assessed as inhibition of LPS-induced DNA binding activity of NF-kappaB p65 at 2 uM incubated for 1 hr prior to LPS challenge measured after 30 mins by ELISA relative to vehicle-treated control. The data set is classed as cell-based. In outline:
as §4

The target is the same in data set [21]. Put plainly: Antiinflammatory activity in mouse RAW264.7 cells assessed as inhibition of LPS-induced DNA binding activity of NF-kappaB p65 at 10 uM incubated for 1 hr prior to LPS challenge measured after 30 mins by ELISA relative to vehicle-treated control. The data set is classed as cell-based. In outline:
as §4

Data set [22] shares this target. Put plainly: Antiinflammatory activity in mouse RAW264.7 cells assessed as inhibition of LPS-induced DNA binding activity of NF-kappaB p65 at 20 uM incubated for 1 hr prior to LPS challenge measured after 30 mins by ELISA relative to vehicle-treated control. It counts as cell-based. In outline:
as §4

Activity calls are given as the source filed them. The rule behind the calls is not given here.

As usually defined, the inhibition is the change of the read-out against control, counted positive when it falls. Turning to `CC1=C[C@]2(C(C)(C)O)C[C@]3(OC2=O)[C@@H](C)CC[C@@H]13`, in data set [1], the Activity result is “Non-toxic”. Also, the inhibition result in data set [2], in data set [3], in data set [4], in data set [11], in data set [15] and in [19] was “Dose-dependent effect” each time. The inhibition in data set [20] was 36.5%; in data set [21], 51.3%; in data set [22] it was 68%. Besides, the inhibition at 10 µM in data set [5] is 37.6%; in [6] it was 37.3%; in data set [7] it was 27.9%; in data set [13], 53.9%; in data set [16], 57.9%. The inhibition at 20 µM in data set [8] amounted to 55.4%; in [9] it was 78.3%; in data set [10], 68%; in data set [14], 71%; in data set [17], 82.3%. Also, in data set [12], the inhibition at 2 µM turned out to be 25.1%. In addition, the inhibition result in data set [18] is “Active”.
For the compound `C[C@]12CCC(=O)C=C1CC[C@@H]1[C@@H]2[C@@H](O)C[C@@]2(C)[C@H]1CC[C@]2(O)C(=O)CO`, the inhibition entry in data set [5], in data set [6], in [7] and in data set [13] was “Active” each time.

These data come from ChEMBL document CHEMBL3351270, “Curcumolide, a unique sesquiterpenoid with anti-inflammatory properties from Curcuma wenyujin” (Bioorg Med Chem Lett, 2015).
